Experimental data: ChEMBL document CHEMBL2203171, “The use of small molecule probes to study spatially separated stimulus-induced signaling pathways” (Bioorg Med Chem Lett, 2012)
Active and inactive are the calls of the source.

Assays:
[1] = biological target: T1, Interleukin-1 receptor type 1 (Mus musculus) (UniProt P13504); assay: Inhibition of MyD88 recruitment to IL-1R in C57BL/6 mouse BMDM cells assessed as inhibition of IL-1-induced IkappaBalpha phosphorylation up to 90 mins by Western blot analysis; type: cell-based
T1 sequence (whole entry): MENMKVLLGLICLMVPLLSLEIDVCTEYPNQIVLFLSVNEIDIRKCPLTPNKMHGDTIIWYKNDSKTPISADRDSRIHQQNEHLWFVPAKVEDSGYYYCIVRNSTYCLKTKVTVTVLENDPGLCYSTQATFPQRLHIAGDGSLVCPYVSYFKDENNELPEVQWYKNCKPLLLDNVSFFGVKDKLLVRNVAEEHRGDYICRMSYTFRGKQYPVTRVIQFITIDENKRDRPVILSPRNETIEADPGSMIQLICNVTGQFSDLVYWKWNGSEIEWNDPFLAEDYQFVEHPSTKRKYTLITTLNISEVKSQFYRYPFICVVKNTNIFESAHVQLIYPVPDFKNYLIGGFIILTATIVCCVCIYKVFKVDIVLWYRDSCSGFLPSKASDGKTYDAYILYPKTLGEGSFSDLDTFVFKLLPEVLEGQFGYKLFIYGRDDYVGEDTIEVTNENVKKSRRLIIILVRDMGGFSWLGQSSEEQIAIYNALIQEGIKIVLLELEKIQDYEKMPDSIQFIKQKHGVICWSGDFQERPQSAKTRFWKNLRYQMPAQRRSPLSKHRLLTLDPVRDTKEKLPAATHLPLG
In short: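 Bone marrow macrophages from C57BL/6 mice, grown in 70% growth medium (DMEM, 10% FBS) plus 30% L929-conditioned medium and given fresh medium 12-14 h before stimulation. Stimuli: IL-1 40 ng/ml, HKSA ~10^8 cfu/ml, pI:pC 50 μg/ml or CpG 10 μg/ml, ± compound at 10 μM (final) added from a 200x DMSO stock. IκBα and p38 profiled by immunoblot. Three independent experiments, quantitated and normalized.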

[2] = biological target: T2, Inhibitor of nuclear factor kappa-B kinase subunit beta (Mus musculus) (UniProt O88351); assay: Inhibition of IKKbeta in C57BL/6 mouse BMDM cells assessed as inhibition of LPS-induced RelA phosphorylation at 25 uM after 5 mins by Western blot analysis; type: cell-based
T2 sequence (whole entry): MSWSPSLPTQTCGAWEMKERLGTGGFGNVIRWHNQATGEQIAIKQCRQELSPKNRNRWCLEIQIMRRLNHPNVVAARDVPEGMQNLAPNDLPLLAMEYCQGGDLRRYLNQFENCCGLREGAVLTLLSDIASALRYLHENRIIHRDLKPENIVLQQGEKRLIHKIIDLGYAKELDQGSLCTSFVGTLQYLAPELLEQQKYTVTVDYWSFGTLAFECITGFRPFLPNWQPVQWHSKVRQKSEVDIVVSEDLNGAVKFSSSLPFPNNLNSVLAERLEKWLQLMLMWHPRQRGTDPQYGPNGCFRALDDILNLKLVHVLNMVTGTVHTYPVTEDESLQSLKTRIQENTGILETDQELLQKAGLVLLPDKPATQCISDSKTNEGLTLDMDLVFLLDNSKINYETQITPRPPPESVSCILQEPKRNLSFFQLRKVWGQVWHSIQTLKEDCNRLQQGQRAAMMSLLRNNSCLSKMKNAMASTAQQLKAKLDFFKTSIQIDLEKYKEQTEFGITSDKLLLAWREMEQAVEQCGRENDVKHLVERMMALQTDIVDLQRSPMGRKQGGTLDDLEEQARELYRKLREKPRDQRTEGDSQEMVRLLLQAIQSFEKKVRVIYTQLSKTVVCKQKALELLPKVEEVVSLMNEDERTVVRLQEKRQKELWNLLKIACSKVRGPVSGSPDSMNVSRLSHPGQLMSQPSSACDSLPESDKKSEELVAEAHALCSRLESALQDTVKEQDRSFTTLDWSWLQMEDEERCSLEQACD
In short: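 C57BL/6 marrow-derived macrophages were cultured in 70% growth medium/30% L929-conditioned medium and refreshed 12-14 h before stimulation. Stimuli were TNF 40 ng/ml or LPS 100 ng/ml, ± compound at 25 μM from a 200x DMSO stock. Western blots tracked IKK, p38, IκBα and phospho-RelA. Results from three independent experiments were quantitated and normalized.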

[3] = biological target: T2, Inhibitor of nuclear factor kappa-B kinase subunit beta (Mus musculus); assay: Inhibition of IKKbeta in C57BL/6 mouse BMDM cells assessed as inhibition of TNFalpha-induced IkappaBalpha phosphorylation at 50 uM up to 90 mins by Western blot analysis; type: cell-based
[4] = biological target: T3, MAP kinase p38 (Mus musculus) (UniProt P47811+O08911+Q9WUI1+Q9Z1B7); assay: Inhibition of MAPK p38 in C57BL/6 mouse BMDM cells assessed as inhibition of TNFalpha-induced phosphorylation at 50 uM up to 90 mins by Western blot analysis; type: cell-based
[5] = biological target: T3, MAP kinase p38 (Mus musculus); assay: Inhibition of MAPK p38 in C57BL/6 mouse BMDM cells assessed as inhibition of LPS-induced phosphorylation at 50 uM up to 90 mins by Western blot analysis; type: cell-based
[6] = biological target: T2, Inhibitor of nuclear factor kappa-B kinase subunit beta (Mus musculus); assay: Inhibition of IKKebta in C57BL/6 mouse BMDM cells assessed as inhibition of LPS-induced IkappaBalpha phosphorylation at 25 uM by Western blot analysis

Measured: inhibition

O=C(CCCCCN1C(=O)C=CC1=O)Oc1ccc2cc(C(C(=O)NCc3ccccc3)N(C(=O)Cc3ccc4c(c3)OCO4)C3CC3)ccc2c1 (stereo unspecified)
inactive: [3] | [4] | [5]
active: [1] | [2] | [6]
